Here are results for 12 compounds from ChEMBL document CHEMBL3585256, “Triphenylphosphonium Cations of the Diterpenoid Isosteviol: Synthesis and Antimitotic Activity in a Sea Urchin Embryo Model” (J Nat Prod, 2015).

What is called IC50 is the point on the concentration scale where inhibition reaches its midpoint. Low readings indicate greater potency, high ones weaker potency.

Active and inactive are the calls of the source. Where only a bound is given, the exact number is not on record here.

The test system of data set [1] is Paracentrotus lividus. The experiment in a line: Antimitotic activity against sea urichin L embryo model assessed as death of embryo at hatched blastula stage by sea urichin embryo assay. In kind it is functional.
In data set [2] the test system is Paracentrotus lividus. The experiment in a line: Antimitotic activity against sea urichin L embryo model assessed as inhibition of skeletal spiculae growth by sea urichin embryo assay. In kind it is functional. In short, it runs like this:
(§1)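 Hatched free-swimming blastulae (8−9 h postfertilization) exposed to compound and followed to four-arm pluteus (34−36 h). Scored for spicule growth inhibition or arrest at late gastrula. Gametes obtained by intracoelomic 0.5 M KCl; embryos grown in filtered seawater at room temperature with paddle stirring, monolayer up to 2000 embryos/mL. Stocks in DMSO diluted with EtOH, or in water.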

In data set [3] the test system is Paracentrotus lividus. The experiment in a line: Antimitotic activity against sea urichin L embryo model assessed as cleavage alteration after 2.5 to 5.5 hrs of fertilization by sea urichin embryo assay. Format: functional.
Data set [4] concerns Paracentrotus lividus. Kind of data set: Antimitotic activity against sea urichin L embryo model assessed as full mitotic arrest by sea urichin embryo assay. In kind it is functional.
In data set [5] the test system is Paracentrotus lividus. The experiment in a line: Antimitotic activity against sea urichin L embryo model assessed as embryo spinning by sea urichin embryo assay. In kind it is functional.
The test system of data set [6] is Paracentrotus lividus. Kind of data set: Induction of mitotic spindle defects in sea urichin L embryo model assessed as aberrant mitotic spindles by conventional light microscopy. In kind it is functional, organism-based. An outline of the steps:
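Eggs exposed 8−15 min postfertilization, incubated at 21 °C. Mitotic apparatus examined by light microscopy at 1 h (first cleavage anaphase) and 2.5 h postfertilization, scored for aberrant, multipolar or absent spindles.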

The subject of data set [7] is Paracentrotus lividus. Kind of data set: Induction of mitotic spindle defects in sea urichin L embryo model assessed as formation of aberrant mitotic spindles at 2 uM by conventional light microscopy.
The test system of the next data set is HL-60. The experiment in a line: Cytotoxicity against human HL60 cells by MTT assay. Format: functional, cell-based. In general terms: Formazan colour is commonly taken as a measure of viable cells.
The subject of data set [8] is Paracentrotus lividus. The experiment in a line: Toxicity in sea urichin L embryo assessed as development up to 4 uM. In kind it is organism-based. The settings on record: in vivo. An outline of the steps: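 Fertilized eggs exposed 8−15 min postfertilization to 2-fold decreasing concentrations, with cleavage alteration or arrest scored at 2.5−5.5 h. Effective threshold concentration defined as the lowest giving 100% cleavage alteration and embryo death before hatching, with no effect at 2-fold lower. Final DMSO ≤0.05% and EtOH ≤1%. Run in duplicate.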

Data set [9] can be described thus: Cytotoxicity against human NUGC3 cells by MTT assay. In kind it is functional. The settings on record: NUGC-3, read-out: LD50 (the source's name).
In the next data set the test system is MOLT-4. Kind of data set: Cytotoxicity against human MOLT4 cells by MTT assay. In kind it is functional. The conditions noted are these: read-out: LD50 (the source's name).
The test system of another data set is BALL-1. Kind of data set: Cytotoxicity against human BALL-1 cells by MTT assay. In kind it is functional. The conditions noted are these: read-out: LD50 (the source's name).
The test system of data set [10] is Paracentrotus lividus. The experiment in a line: Induction of mitotic spindle defects in sea urichin L embryo model assessed as complete blocked of spindle assembly at 50 nM by conventional light microscopy.
Data set [11] concerns Paracentrotus lividus. The experiment in a line: Antimitotic activity against sea urichin L embryo model assessed as late gastrula stage by sea urichin embryo assay. Format: functional. In short, it runs like this: as §1

Take `COc1cc([C@@H]2c3cc4c(cc3[C@@H](O[C@@H]3O[C@@H]5CO[C@@H](C)O[C@H]5[C@H](O)[C@H]3O)[C@H]3COC(=O)[C@H]23)OCO4)cc(OC)c1O` [ETOPOSIDE]: the EC with Paracentrotus lividus [1] was 40 µM; in the data set on Paracentrotus lividus [2] it was 4 µM; with Paracentrotus lividus [3] it was 0.5 µM; in the data set with Paracentrotus lividus [4] it was greater than 68 µM; with Paracentrotus lividus [5], greater than 68 µM.
For `CC[N+](CC)(CC)CCOCCOCCOC(=O)[C@]1(C)CCC[C@@]2(C)[C@@H]3CC[C@@]4(C)C[C@]3(CC[C@@H]21)CC4=O.[Br-]`, the EC in the data set on Paracentrotus lividus [2] was 40 µM; in the data set on Paracentrotus lividus [3] it was greater than 100 µM; with Paracentrotus lividus [4], greater than 100 µM; with Paracentrotus lividus [5], greater than 100 µM.
In the case of `C[C@@]12CC[C@@H]3[C@@](CC[C@H]4[C@@]3(C)CCC[C@@]4(C)C(=O)OCCOCCOCC[P+](c3ccccc3)(c3ccccc3)c3ccccc3)(CC1=O)C2.[Br-]`, the EC in the data set on Paracentrotus lividus [3] is 1 µM; in the data set with Paracentrotus lividus [4] it was 2 µM; in the data set with Paracentrotus lividus [5], greater than 10 µM. The outcome in the data set on Paracentrotus lividus [6] was Active.
For the compound `CC(=O)O[C@H]1C(=O)[C@@]2(C)[C@H]([C@H](OC(=O)c3ccccc3)[C@]3(O)C[C@H](OC(=O)[C@H](O)[C@@H](NC(=O)c4ccccc4)c4ccccc4)C(C)=C1C3(C)C)[C@]1(OC(C)=O)CO[C@@H]1C[C@@H]2O` [PACLITAXEL], the EC in the data set with Paracentrotus lividus [1] is 2 µM; with Paracentrotus lividus [3], 0.5 µM; in the data set with Paracentrotus lividus [4], greater than 10 µM; with Paracentrotus lividus [5] it was greater than 10 µM.
As to `C[C@@]12CC[C@@H]3[C@@](CC[C@H]4[C@@]3(C)CCC[C@@]4(C)C(=O)OCCCCCC[P+](c3ccccc3)(c3ccccc3)c3ccccc3)(CC1=O)C2.[Br-]`, the EC in the data set with Paracentrotus lividus [1] was 1 µM; with Paracentrotus lividus [3], 2 µM; with Paracentrotus lividus [4] it was greater than 4 µM; with Paracentrotus lividus [5], greater than 4 µM. Besides, the outcome in the data set with Paracentrotus lividus [6] and with Paracentrotus lividus [7] was Active.
As to `C[C@@]12CC[C@@H]3[C@@](CC[C@H]4[C@@]3(C)CCC[C@@]4(C)C(=O)OCCOCCOCCOCC[P+](c3ccccc3)(c3ccccc3)c3ccccc3)(CC1=O)C2.[Br-]`, the EC in the data set with Paracentrotus lividus [3] is 1 µM; in the data set on Paracentrotus lividus [4] it was 2 µM; in the data set on Paracentrotus lividus [5], greater than 10 µM. In addition, in the data set with Paracentrotus lividus [6], the outcome was Active.
For `C[C@@]12CC[C@@H]3[C@@](CC[C@H]4[C@@]3(C)CCC[C@@]4(C)C(=O)OCCC[P+](c3ccccc3)(c3ccccc3)c3ccccc3)(CC1=O)C2.[Br-]`, the EC with Paracentrotus lividus [1] is 4 µM; in the data set on Paracentrotus lividus [3], 2 µM; in the data set with Paracentrotus lividus [4], greater than 4 µM; in the data set on Paracentrotus lividus [5], greater than 4 µM. For the same compound, in the data set on Paracentrotus lividus [6], the result was Active.
As to `C[C@@]12CC[C@@H]3[C@@](CC[C@H]4[C@@]3(C)CCC[C@@]4(C)C(=O)OCCCCCCCC[P+](c3ccccc3)(c3ccccc3)c3ccccc3)(CC1=O)C2.[Br-]`, the EC is 0.5 µM in the data set on Paracentrotus lividus [1], 2 µM in the data set with Paracentrotus lividus [3], greater than 4 µM in the data set on Paracentrotus lividus [4] and greater than 4 µM in the data set with Paracentrotus lividus [5]. For the same compound, the result in the data set on Paracentrotus lividus [6] was Active.
With `C[C@@]12CC[C@@H]3[C@@](CC[C@H]4[C@@]3(C)CCC[C@@]4(C)C(=O)O)(CC1=O)C2` [ISOSTEVIOL], the IC50 in the data set with HL-60 was found to be 75 µM. In addition, the EC in the data set on Paracentrotus lividus [3], in the data set with Paracentrotus lividus [4] and in the data set with Paracentrotus lividus [5] was greater than 4 µM each time. Further, the Activity entry with Paracentrotus lividus [8] is listed as “Non-toxic”. Moreover, the CC50 is 167 µM in [9], 84 µM with MOLT-4 and 87 µM with BALL-1.
On to `COC(=O)Nc1nc2cc(C(=O)c3cccs3)ccc2[nH]1` [NOCODAZOLE], for which, in the data set on Paracentrotus lividus [10], the result was Active. For the same compound, the EC in the data set on Paracentrotus lividus [1] was greater than 0.5 µM; in the data set on Paracentrotus lividus [3], 0.005 µM; with Paracentrotus lividus [4], 0.1 µM; with Paracentrotus lividus [11] it was 0.02 µM; in the data set on Paracentrotus lividus [5], 0.1 µM.
`CC[N+](CC)(CC)CCOCCOCCOCCOC(=O)[C@]1(C)CCC[C@@]2(C)[C@@H]3CC[C@@]4(C)C[C@]3(CC[C@@H]21)CC4=O.[Br-]`: the EC with Paracentrotus lividus [2] was 100 µM; in the data set on Paracentrotus lividus [3], greater than 100 µM; in the data set on Paracentrotus lividus [4], greater than 100 µM; in the data set with Paracentrotus lividus [5], greater than 100 µM.
Regarding `C[C@@]12CC[C@@H]3[C@@](CC[C@H]4[C@@]3(C)CCC[C@@]4(C)C(=O)OCCOCCOCCOCCOCC[P+](c3ccccc3)(c3ccccc3)c3ccccc3)(CC1=O)C2.[Br-]`, the EC was 1 µM with Paracentrotus lividus [3], 4 µM in the data set on Paracentrotus lividus [4] and greater than 10 µM in the data set on Paracentrotus lividus [5]. Also, the outcome with Paracentrotus lividus [6] was Active.
